# Results published in ChEMBL document CHEMBL3352635 (Bioorg Med Chem Lett, 2014).
# Columns and labels:
# [1] = Metabolic stability in simulated gastric fluid assessed as compound remaining at pH 1.2 after 180 mins by HPLC analysis; assay type: ADME; details: read-out: Stability
# Procedure, shortened: (§1)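 Compounds incubated at 37 °C in simulated gastric fluid (pH 1.2), simulated intestinal fluid (pH 6.8) or 100% human plasma for up to 180 min. […] Half-life estimated from the decay.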
# [2] = Metabolic stability in simulated gastric fluid assessed as compound remaining at pH 1.2 after 15 mins by HPLC analysis; assay type: ADME; details: read-out: Stability; procedure, shortened: as §1
# [3] = Metabolic stability in simulated gastric fluid assessed as compound remaining at pH 1.2 measured immediately by HPLC analysis; assay type: ADME; details: read-out: Stability; procedure, shortened: as §1
# [4] = Metabolic stability in simulated gastric fluid assessed as compound remaining at pH 1.2 after 120 mins by HPLC analysis; assay type: ADME; details: read-out: Stability; procedure, shortened: as §1
# [5] = Metabolic stability in simulated gastric fluid assessed as compound remaining at pH 1.2 after 10 mins by HPLC analysis; assay type: ADME; details: read-out: Stability; procedure, shortened: as §1
# [6] = Metabolic stability in simulated gastric fluid assessed as compound remaining at pH 1.2 after 60 mins by HPLC analysis; assay type: ADME; details: read-out: Stability; procedure, shortened: as §1
# [7] = Metabolic stability in simulated gastric fluid assessed as compound remaining at pH 1.2 after 30 mins by HPLC analysis; assay type: ADME; details: read-out: Stability; procedure, shortened: as §1
# [8] = Metabolic stability in simulated gastric fluid assessed as compound remaining at pH 1.2 after 5 mins by HPLC analysis; assay type: ADME; details: read-out: Stability; procedure, shortened: as §1
# [9] = Half life in simulated gastric fluid at pH 1.2 by HPLC analysis; assay type: ADME; procedure, shortened: as §1
# in vivo [10] = details: Sprague-Dawley, rat, plasma, po, 10 mg/kg
# in vivo [11] = details: Sprague-Dawley, rat, po, 10 mg/kg
# in vivo [12] = details: Sprague-Dawley, rat, po, 10 mg/kg; remark: listed apart in the source
# in vivo [13] = details: Sprague-Dawley, rat, plasma, po, 10 mg/kg; remark: listed apart in the source
# in vivo [14] = details: Sprague-Dawley, rat, plasma, po, 10 mg/kg; remark: listed apart in the source
# [15] = Metabolic stability in simulated gastric fluid assessed as chlorambucil level; assay type: ADME, tissue-based, Stomach; details: simulated gi fluid
Structure (SMILES),remaining at 3 h [1],remaining at 0.25 h [2],remaining at 0 min [3],remaining at 2 h [4],remaining at 10 min [5],remaining at 1 h [6],remaining at 0.5 h [7],remaining at 5 min [8],half-life [9],Cmax at 2 h (in vivo [10]),Tmax (in vivo [11]),Cmax at 0.25 h (in vivo [12]),Cmax at 4 h (in vivo [13]),Cmax at 8 h (in vivo [14]),t1/2 [15]
CCCC(OC(=O)[C@@H](C)c1ccc2cc(OC)ccc2c1)O[N+](=O)[O-] (stereo partly drawn),39%,83%,100%,58%,94%,75%,83%,96%,< 3 h,–,–,–,–,–,–
COc1ccc2cc([C@H](C)C(=O)O)ccc2c1 [NAPROXEN],–,–,–,–,–,–,–,–,–,> 30000 ng/mL,0.25 h,55000 ng/mL,> 20000 ng/mL,< 15000 ng/mL,–
CCC(OC(=O)[C@@H](C)c1ccc2cc(OC)ccc2c1)O[N+](=O)[O-] (stereo partly drawn),7%,74%,100%,39%,90%,51%,62%,94%,1 h,–,–,–,–,–,–
CC(OC(=O)CCCc1ccc(N(CCCl)CCCl)cc1)O[N+](=O)[O-] (stereo not drawn),–,–,–,–,–,–,–,–,–,–,–,–,–,–,< 5 min
CCCCC(OC(=O)[C@@H](C)c1ccc2cc(OC)ccc2c1)O[N+](=O)[O-] (stereo partly drawn),71%,87%,100%,80%,96%,87%,87%,98%,> 3 h,–,–,–,–,–,–
